Experimental data reported in ChEMBL document CHEMBL2034978, “Synthesis and evaluation of curcumin-related compounds for anticancer activity” (Eur J Med Chem, 2012).
The source made the active and inactive calls. The calls are words filed in the database; no cut-off is given here.

Experiments:
PANC-1 [1] = assay: Cytotoxicity against human PANC1 cells after 72 hrs by MTT assay; format: functional, cell-based; settings: PANC-1, 72 h
Method in brief: (§1)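 Seeded at 0.2 × 10⁵ cells/ml, grown 24 h, then exposed 72 h to a range of concentrations (upper limit 30). MTT read-out: formazan dissolved in DMSO, absorbance at 540 nm, growth expressed as percent of DMSO-treated cells.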

PC-3 [2] = assay: Cytotoxicity against human PC3 cells after 72 hrs by MTT assay; format: functional, cell-based; settings: PC-3, 72 h; method in brief: as §1
HT-29 [3] = assay: Cytotoxicity against human HT-29 cells after 72 hrs by MTT assay; format: functional, cell-based; settings: HT-29, 72 h; method in brief: as §1
PANC-1 [4] = assay: Ratio of curcumin IC50 to compound IC50 for human PANC1 cells; format: functional
Method in brief: (§2)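 Curcumin served as positive control in each incubation, with its growth-inhibition data averaged across experiments.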

PC-3 [5] = assay: Ratio of curcumin IC50 to compound IC50 for human PC3 cells; format: functional; method in brief: as §2
HT-29 [6] = assay: Ratio of curcumin IC50 to compound IC50 for human HT-29 cells; format: functional; method in brief: as §2
PC-3 [7] = assay: Induction of apoptosis in human PC3 cells at <1 uM after 96 hrs by morphology analysis; format: functional, cell-based
[8] = biological target: Mitogen-activated protein kinase; ERK1/ERK2 (Homo sapiens) (UniProt P27361+P28482); assay: Inhibition of ERK1/2 phosphorylation in human PC3 cells at 0.5 uM after 24 hrs by Western blotting relative to beta-actin; format: cell-based; settings: PC-3
Chain of Mitogen-activated protein kinase; ERK1/ERK2 (Homo sapiens) (P27361 whole entry, looked up): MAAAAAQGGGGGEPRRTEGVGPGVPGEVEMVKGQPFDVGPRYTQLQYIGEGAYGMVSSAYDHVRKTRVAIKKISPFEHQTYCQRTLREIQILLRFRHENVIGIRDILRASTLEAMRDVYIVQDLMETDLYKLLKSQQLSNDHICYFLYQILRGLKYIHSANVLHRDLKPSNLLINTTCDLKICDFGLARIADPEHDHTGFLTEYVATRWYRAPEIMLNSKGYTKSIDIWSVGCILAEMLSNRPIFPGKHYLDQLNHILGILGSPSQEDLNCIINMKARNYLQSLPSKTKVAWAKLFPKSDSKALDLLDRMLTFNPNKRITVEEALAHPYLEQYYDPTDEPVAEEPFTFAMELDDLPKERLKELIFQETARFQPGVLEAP
Chain of Mitogen-activated protein kinase; ERK1/ERK2 (Homo sapiens) (P28482 whole entry, looked up): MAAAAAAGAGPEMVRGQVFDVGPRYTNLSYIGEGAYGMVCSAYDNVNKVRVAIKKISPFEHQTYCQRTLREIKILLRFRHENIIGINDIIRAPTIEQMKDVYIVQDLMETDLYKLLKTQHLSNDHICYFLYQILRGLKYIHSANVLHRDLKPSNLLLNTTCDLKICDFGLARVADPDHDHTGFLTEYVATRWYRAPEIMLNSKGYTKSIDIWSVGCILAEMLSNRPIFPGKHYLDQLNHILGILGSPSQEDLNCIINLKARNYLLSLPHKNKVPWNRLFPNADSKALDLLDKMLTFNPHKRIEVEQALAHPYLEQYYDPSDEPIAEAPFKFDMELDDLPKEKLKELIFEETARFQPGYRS
Method in brief: (§3)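 PC-3 cells were seeded at 1 × 10⁵ cells/ml in 100 mm dishes, grown 24 h, then treated 24 h. Cells were lysed in Tris-HCl pH 7.4 buffer containing NaF, pyrophosphate, orthovanadate and Triton X-100, and lysates cleared at 12,000×g. Blots on PVDF were probed with anti-phospho-Akt or anti-phospho-Erk1/2, detected by ECL, quantified by optical density and normalized to β-actin.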

PC-3 [9] = assay: Inhibition of Akt phosphorylation in human PC3 cells at 0.5 uM after 24 hrs by Western blotting relative to beta-actin; format: cell-based; method in brief: as §3

inhibition [8]	Compound	IC50 (PANC-1 [1]) [µM]	IC50 (PC-3 [2]) [µM]	IC50 (HT-29 [3]) [µM]	Ratio IC50 (PANC-1 [4])	Ratio IC50 (PC-3 [5])	Ratio IC50 (HT-29 [6])	Activity (PC-3 [7])	inhibition (PC-3 [9])
–	COc1cc(/C=C/C(=O)/C=C/c2ccc(O)c(OC)c2)ccc1O	4.62	4.2	2.94	–	–	–	–	–
–	O=C1/C(=C/c2ccc(O)cc2)CCC/C1=C\c1ccc(O)cc1	13.2	13.2	11.7	–	–	–	–	–
Active	O=C1/C(=C/c2cccnc2)CSC/C1=C\c1cccnc1	0.51	0.96	0.79	45	21	27	Active	inactive
–	O=C1/C(=C/c2ccncc2)COC/C1=C\c1ccncc1	2.96	1.83	4.17	–	–	–	–	–
–	O=C1/C(=C/c2cccnc2)CCC/C1=C\c1cccnc1	2.5	2.16	1.99	–	–	–	–	–
–	O=C(/C=C/c1ccc(F)cc1)/C=C/c1ccc(F)cc1	12.5	–	9.35	–	–	–	–	–
–	COc1ccc(/C=C/C(=O)/C=C/c2ccc(OC)c(OC)c2)cc1OC	3.39	2.98	2.17	–	–	–	–	–
–	O=C(/C=C/c1ccc(O)c(O)c1)/C=C/c1ccc(O)c(O)c1	13.4	8.99	9.02	–	–	–	–	–
–	COc1ccc(/C=C2\CCC/C(=C\c3ccc(OC)c(OC)c3)C2=O)cc1OC	4.46	5.2	4	–	–	–	–	–
–	O=C1/C(=C/c2ccc(Cl)cc2)CCC/C1=C\c1ccc(Cl)cc1	11.8	11.3	7.75	–	–	–	–	–
–	O=C1/C(=C/c2ccsc2)CSC/C1=C\c1ccsc1	7.49	4.13	6.75	–	–	–	–	–
–	O=C(/C=C/c1ccc(Cl)cc1)/C=C/c1ccc(Cl)cc1	14.1	16.7	10.9	–	–	–	–	–
–	COc1cc(/C=C2\COC/C(=C\c3cc(OC)c(O)c(OC)c3)C2=O)cc(OC)c1O	1.72	0.91	1.44	–	–	–	–	–
–	COc1cc(/C=C/C(=O)/C=C/c2cc(OC)c(OC)c(OC)c2)cc(OC)c1OC	3.38	4.63	1.68	–	–	–	–	–
–	COc1cc(/C=C2\CCC/C(=C\c3ccc(O)c(OC)c3)C2=O)ccc1O [CYCLOVALONE]	4.43	5.89	3.73	–	–	–	–	–
–	O=C1/C(=C/c2ccc(Cl)cc2)CC/C1=C\c1ccc(Cl)cc1	23.2	25	15.9	–	–	–	–	–
–	COc1ccc(C=C2CSCC(=Cc3ccc(OC)cc3)C2=O)cc1	10.9	8.46	7.93	–	–	–	–	–
–	O=C1C(=Cc2ccc(O)cc2)CSCC1=Cc1ccc(O)cc1	12	8.23	4.27	–	–	–	–	–
–	O=C1/C(=C/c2ccc(F)cc2)CCC/C1=C\c1ccc(F)cc1	10.4	11.9	7.56	–	–	–	–	–
–	COc1cc(/C=C2\CC/C(=C\c3ccc(O)c(OC)c3)C2=O)ccc1O	15.5	15.5	9.7	–	–	–	–	–
–	O=C1/C(=C/c2ccccn2)CCC/C1=C\c1ccccn1	1.3	1.28	1.43	–	–	–	–	–
–	COc1ccc(/C=C2\COC/C(=C\c3ccc(OC)c(OC)c3OC)C2=O)c(OC)c1OC	2.67	2.74	2.45	–	–	–	–	–
–	O=C1/C(=C/c2ccc(Br)cc2)CC/C1=C\c1ccc(Br)cc1	25.3	> 30	19.9	–	–	–	–	–
–	O=C1/C(=C/c2ccccn2)CC/C1=C\c1ccccn1	5.19	2.94	5.36	–	–	–	–	–
–	O=C1/C(=C/c2ccncc2)CC/C1=C\c1ccncc1	7.88	5.58	7.58	–	–	–	–	–
–	COc1cc(/C=C/C(=O)/C=C/c2cc(OC)c(O)c(OC)c2)cc(OC)c1O	2.23	3.41	2.24	–	–	–	–	–
–	O=C1/C(=C/c2ccc(O)cc2)COC/C1=C\c1ccc(O)cc1	11.1	7.28	3.86	–	–	–	–	–
–	O=C1/C(=C/c2ccc(F)cc2)CNC/C1=C\c1ccc(F)cc1	3.15	2.87	3.26	–	–	–	–	–
–	COc1cc(/C=C2\CC/C(=C\c3cc(OC)c(O)c(OC)c3)C2=O)cc(OC)c1O	9.63	9.98	7.8	–	–	–	–	–
–	O=C(/C=C/c1ccc(Br)cc1)/C=C/c1ccc(Br)cc1	20.8	23.1	14	–	–	–	–	–
